Active and inactive are the calls of the source. No cut-off for these calls is given here.
How the values were obtained:
[1] = Inhibition of NIM by scintillation proximity assay
[2] = Inhibition of PDGFR by scintillation proximity assay
[3] = Inhibition of STK2 by scintillation proximity assay
[4] = Inhibition of SULU1 by scintillation proximity assay
HCT-116 [5] = assay: Antiproliferative activity against human HCT116 cells after 72 hrs by SRB assay; assay type: functional, cell-based; settings: HCT-116, 72 h
COLO 205 = assay: Antiproliferative activity against human COLO205 cells after 72 hrs by SRB assay; assay type: functional, cell-based; settings: COLO 205, 72 h
[6] = Antiproliferative activity against human C-433 cells after 72 hrs by SRB assay; assay type: functional, cell-based; settings: C-433, 72 h
DU-145 = assay: Antiproliferative activity against human DU145 cells after 72 hrs by SRB assay; assay type: functional, cell-based; settings: DU-145, 72 h
A-375 = assay: Antiproliferative activity against human A375 cells after 72 hrs by SRB assay; assay type: functional, cell-based; settings: A-375, 72 h
PC-3 = assay: Antiproliferative activity against human PC3 cells after 72 hrs by SRB assay; assay type: functional, cell-based; settings: PC-3, 72 h
MCF7 = assay: Antiproliferative activity against human MCF7 cells after 72 hrs by SRB assay; assay type: functional, cell-based; settings: MCF7, 72 h
BXPC-3 [7] = assay: Antiproliferative activity against human BxPC3 cells after 72 hrs by SRB assay; assay type: functional, cell-based; settings: BXPC-3, 72 h
A2780 [8] = assay: Cell cycle arrest in human A2780 cells assessed as accumulation at G0/G1 phase at 3 uM after 24 hrs by FACS analysis; assay type: functional
Outline: (§1)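 A2780 cells (ECACC) seeded at 25000 cells/cm² in RPMI 1640, pH 7.4, with 10% FBS, 2 mM L-glutamine and penicillin–streptomycin, at 37 °C in 5% CO₂. After 24 h, treated for 24 h at 1 and 3 µM. Floating and trypsinised adherent cells pooled, PBS-washed, and DNA content analysed by flow cytometry.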

A2780 [9] = assay: Cell cycle arrest in human A2780 cells assessed as accumulation at S phase at 3 uM after 24 hrs by FACS analysis; assay type: functional; outline: as §1
A2780 [10] = assay: Cell cycle arrest in human A2780 cells assessed as accumulation at G2/M phase at 3 uM after 24 hrs by FACS analysis; assay type: functional; outline: as §1
A2780 [11] = assay: Cell cycle arrest in human A2780 cells assessed as accumulation at sub-G1 phase at 3 uM after 24 hrs by FACS analysis; assay type: functional; outline: as §1
A2780 [12] = assay: Cell cycle arrest in human A2780 cells assessed as accumulation at G0/G1 phase at 1 uM after 24 hrs by FACS analysis; assay type: functional; outline: as §1
A2780 [13] = assay: Cell cycle arrest in human A2780 cells assessed as accumulation at S phase at 1 uM after 24 hrs by FACS analysis; assay type: functional; outline: as §1
A2780 [14] = assay: Cell cycle arrest in human A2780 cells assessed as accumulation at G2/M phase at 1 uM after 24 hrs by FACS analysis; assay type: functional; outline: as §1
A2780 [15] = assay: Inhibition of cellular DNA synthesis in human A2780 cells assessed as BrdU incorporation into nuclear DNA at 3 uM after 24 hrs by Hoechst 33342 staining-based microscopic analysis; assay type: functional; parameters: scale not given: the % may be the effect or the level left
Outline: (§2)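 A2780 human ovarian adenocarcinoma cells were seeded at 25000 cells/cm² in RPMI 1640 pH 7.4 with 10% FBS, 2 mM L-glutamine and penicillin–streptomycin. They were kept at 37 °C in 5% CO₂. After 24 h they were exposed to compound for 24 h. Floating and adherent cells were harvested with trypsin/EDTA, washed in PBS, and split for flow cytometry, immunoblot and BrdU incorporation.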

A2780 [16] = assay: Inhibition of cellular DNA synthesis in human A2780 cells assessed as BrdU incorporation into nuclear DNA at 1 uM after 24 hrs by Hoechst 33342 staining-based microscopic analysis; assay type: functional; parameters: scale not given: the % may be the effect or the level left; outline: as §2
[17] = molecular target: T1, Cyclin-dependent kinase (Homo sapiens) (UniProt P06493+P11802+P24941+Q00535+Q00534+P50613+Q00526+Q00536+Q07002+P49336+Q00537+P21127+Q96Q40+Q9BWU1+O94921+P50750+Q15131+Q14004+Q8IZL9+Q9NYV4); assay: Inhibition of CDK in human A2780 cells assessed as reduction of hyperphosphorylated form of retinoblastoma protein at 1 uM by immunohistochemistry; assay type: cell-based
[18] = molecular target: T1, Cyclin-dependent kinase (Homo sapiens); assay: Inhibition of CDK in human A2780 cells assessed as reduction of hyperphosphorylated form of retinoblastoma protein at 3 uM by immunohistochemistry; assay type: cell-based
[19] = molecular target: T1, Cyclin-dependent kinase (Homo sapiens); assay: Inhibition of CDK in human A2780 cells assessed as accumulation of hypophosphorylated form of retinoblastoma protein at 1 uM by immunohistochemistry; assay type: cell-based
[20] = molecular target: T1, Cyclin-dependent kinase (Homo sapiens); assay: Inhibition of CDK in human A2780 cells assessed as accumulation of hypophosphorylated form of retinoblastoma protein at 3 uM by immunohistochemistry; assay type: cell-based
A2780 [21] = assay: Antitumor activity against human A2780 cells xenografted in iv dosed BALB/c nu/nu mouse assessed as inhibition of tumor growth administered QD for 10 consecutive days measured every 3 days post last dose; assay type: functional, organism-based
Outline: (§3)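 Human tumor xenografts (A2780 ovarian, HCT-116 colon, BX-PC3 pancreatic) in mice. Compound dissolved in 5% dextrose and given iv once daily for 10 consecutive days; A2780 curves show dosing from day 8. Doses were 10, 20 and 30 mg/kg for A2780, and 10 and 20 mg/kg for HCT-116 and BX-PC3. Controls received vehicle. Tumor growth inhibition taken at end of treatment; body weight tracked.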

A2780 [22] = assay: Antitumor activity against human A2780 cells xenografted in BALB/c nu/nu mouse assessed as inhibition of tumor growth at 30 mg/kg, iv QD for 10 consecutive days measured every 3 days post last dose; assay type: functional; outline: as §3
HCT-116 [23] = assay: Antitumor activity against human HCT116 cells xenografted in BALB/c nu/nu mouse assessed as inhibition of tumor growth at 20 mg/kg, iv QD for 10 consecutive days measured every 3 days post last dose; assay type: functional; settings: HCT-116, read-out: INH; outline: as §3
HCT-116 [24] = assay: Antitumor activity against human HCT116 cells xenografted in iv dosed BALB/c nu/nu mouse assessed as inhibition of tumor growth administered QD for 10 consecutive days measured every 3 days post last dose; assay type: functional, organism-based; outline: as §3
BXPC-3 [25] = assay: Antitumor activity against human BxPC3 cells xenografted in BALB/c nu/nu mouse assessed as inhibition of tumor growth at 20 mg/kg, iv QD for 10 consecutive days measured every 3 days post last dose; assay type: functional; outline: as §3
Mus musculus = assay: Inhibition of CDK in human A2780 cells xenografted in iv dosed BALB/c nu/nu mouse assessed as reduction of hyperphosphorylated form of retinoblastoma protein at 30 mg/kg, iv for 5 days by immunohistochemistry; assay type: functional, organism-based; parameters: dose 30 mg/kg
Outline: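 Mice bearing A2780 xenografts given 30 mg/kg iv for 5 days; vehicle controls. Tumors analysed by immunohistochemistry for BrdU and phospho-pRb positive cells. For BrdU, sections were denatured and pretreated with 4 N HCl and proteinase K, then stained with the Dako ARK kit and counterstained with hematoxylin. Automated quantitative image analysis done by two observers.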

[26] = Inhibition of CK2 by scintillation proximity assay
A2780 [27] = assay: Antiproliferative activity against human A2780 cells after 72 hrs by CellTiter-Glo luminescence assay; settings: A2780, 72 h
A2780 [28] = assay: Antitumor activity against human A2780 cells xenografted in iv dosed BALB/c nu/nu mouse assessed as reduction of BrdU incorporation into cellular DNA at 30 mg/kg, iv for 5 days by immunohistochemistry

CC(C)CC(=O)Nc1n[nH]c2c1CN(C(=O)C1CCN(C)CC1)C2(C)C [PHA-793887]
IC50 [1]: > 10000 nM | IC50 [2]: > 10000 nM | IC50 [3]: > 10000 nM | IC50 [4]: > 10000 nM | IC50 (HCT-116 [5]): 163 nM | IC50 (COLO 205): 188 nM | IC50 [6]: 285 nM | IC50 (DU-145): 303 nM | IC50 (A-375): 396 nM | IC50 (PC-3): 601 nM | IC50 (MCF7): 1280 nM | IC50 (BXPC-3 [7]): 3440 nM | Activity (A2780 [8]): -11% | Activity (A2780 [9]): -48% | Activity (A2780 [10]): 263% | Activity (A2780 [11]): 26.2% | Activity (A2780 [12]): 25% | Activity (A2780 [13]): -76% | Activity (A2780 [14]): 62% | Activity (A2780 [15]): -100% | Activity (A2780 [16]): -85% | Activity [17]: Active | Activity [18]: Active | Activity [19]: Active | Activity [20]: Active | Activity (A2780 [21]): Dose-dependent effect | inhibition in vivo at 30 mg/kg (A2780 [22]): 76% | inhibition in vivo at 20 mg/kg (HCT-116 [23]): 81% | Activity (HCT-116 [24]): Dose-dependent effect | inhibition in vivo at 20 mg/kg (BXPC-3 [25]): 84% | Activity (Mus musculus): Active | IC50 [26]: > 10000 nM | IC50 (A2780 [27]): 90 nM | Activity (A2780 [28]): Active

From ChEMBL document CHEMBL1157586 (Bioorg Med Chem, 2010)
